# In ChEMBL document CHEMBL4513216, “Probing the Open Global Health Chemical Diversity Library for Multistage-Active Starting Points for Next-Generation Antimalarials” (ACS Infect Dis, 2020):
# Experiment: Toxicity liver stage against HepG2, at 10uM
# Format: cell-based
# Parameters: test concentration 10 uM, cell line HepG2-A16-CD81EGFP
# Settings: human, HepG2-A16-CD81EGFP cells; read-out: INHIBITION
# How it was run: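 Uninfected HepG2-A16-CD81EGFP cells, 3 × 10^3 per well, 1536-well, plated on prespotted compound at 10 μM final, parasite-free screening media added to match infected plates; puromycin 10 μM positive, DMSO 0.5% negative; run in parallel with 48 h PbLuc assay at 37 °C, 5% CO2; viability by CellTiter-Glo luminescence, normalized to controls.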
row,Structure (SMILES),cytotoxicity at 10 µM [%]
1,O=C(N1CCOCC1)N1CCOC[C@H](Oc2ccc(C(F)(F)F)cc2)C1,1.27
2,COc1ccc(-c2noc([C@@H]3C[C@@H](O)CN3C3CCCCC3)n2)cc1,3.25
3,CC(C)COC(=O)N1[C@@H](c2ccco2)[C@@H](CO)C[C@]12CCCCNC2=O,1.19
4,COCCn1ccc2ccc(C(=O)N3CCN(C(C)=O)CC3)cc21,-8.6
5,CC(C)CS(=O)(=O)Nc1ccc2c(c1)OCC(C)(C)C(=O)N2C,-0.123
6,COCC(C)NC(=O)c1nnn(-c2ccc(Br)cc2)n1 (stereo not drawn),-0.712
7,CCOC(=O)C1CN(S(C)(=O)=O)Cc2ncn(CC)c21 (stereo not drawn),6.74
8,Cc1noc([C@]23COC[C@H]2CN(S(C)(=O)=O)C3)n1,10.4
9,Cc1cncc(C(=O)N2CCc3ncc(Cn4cccn4)n3CC2)c1,14.3
10,O=C(NC1CC1)N1CCOCC2(C1)CN(c1ccccc1)C(=O)CO2 (stereo not drawn),-1.37
11,CC1=N[C@@]2(CC[C@@H]3CN(C(=O)NCC(C)C)C[C@@H]32)C(=O)N1CC(C)C,2.68
12,CN(C)Cc1nnc2n1CCN(Cc1cccnc1)C2,-0.588
13,CN(C)C(=O)c1nn(C)c2c1CN(Cc1ccoc1)C2,-6.28
14,Cc1cnc(C(=O)N2CCCC3(CCN(c4cnn(C)c4)C3=O)C2)cn1 (stereo not drawn),-5.79
15,Cn1cc(N2CCC3(CCCN(C(=O)c4ccnn4C)C3)C2=O)cn1 (stereo not drawn),-1.55
16,Cc1nn(C)c2c(N3CCN(C(=O)C(C)C)CC3)ncnc12,6.78
17,CCc1cc(C(F)(F)F)n2nc(C3CCCN3C(=O)COC)cc2n1 (stereo not drawn),3.01
18,CN(Cc1ccc(F)cc1)CC1(O)CCN(C(=O)c2ccn(C)n2)C1 (stereo not drawn),-6.41
19,CC1CCCCN1c1nc2c(c(=O)[nH]1)CCN(Cc1ccc(O)cc1)C2 (stereo not drawn),5.74
20,COCc1ccccc1C(=O)NS(=O)(=O)CCCC#N,5.24
21,CCC1CCCCN1S(=O)(=O)c1c(C)noc1C (stereo not drawn),-9.35
22,Cc1c(F)cccc1S(=O)(=O)Nc1noc(C(C)C)n1,7.21

row,Structure (SMILES),cytotoxicity at 10 µM [%]
1,CC(=O)NCc1ccc(S(=O)(=O)NC(=O)c2ccc3c(c2)COC3)s1,-1.8
2,Cc1nn(C)c2ncc(NC(=O)N(C)Cc3cc(Cl)cn3C)cc12,2.73
3,CCC(C)C(=O)N(CC(=O)OC)c1cccc(C)n1 (stereo not drawn),-4.31
4,CC(Cn1cccn1)NC(=O)CCc1nc(C(C)(C)C)no1 (stereo not drawn),14.5
5,O=C(COc1ccc2c(c1)OCC2O)NCc1ccco1 (stereo not drawn),0.878
6,CCOc1ccc(NC(=O)NCCS(=O)(=O)CC)cc1C,-3
7,Cc1ccc2c(c1)CCC2NC(=O)N1CCC(C(N)=O)CC1 (stereo not drawn),-4.83
8,CCOCCc1nc(-c2cnn3c(C)cc(C)nc23)no1,3.53
9,CC(SCC(=O)NCCC#N)c1ccc(Cl)cc1 (stereo not drawn),10.6
10,O=C1CC(N(C(=O)c2ccc(Oc3ccccc3)cc2)C2CC2)C(=O)N1 (stereo not drawn),-2.94
11,CN(CCCNS(=O)(=O)N1CCC2(CC1)OCCO2)c1ccccc1,9.13
12,COc1c(CNCc2ccccc2CN2CCOCC2)c(C)nn1C,-0.686
13,Cn1nnc(C2(NC(=O)c3ccccc3)CCCC2)n1,-10.5
14,Cc1cc(C(=O)N(CCN(C)C)Cc2ccc(Cl)cc2)no1,0.242
15,Cc1cnc(NC(=O)NC(CCO)c2cccs2)s1 (stereo not drawn),5.53
16,Cc1cccc(OCCC(=O)N(C)CC(C)C#N)c1C (stereo not drawn),-0.555
17,COCCCN(Cc1ccncc1)c1cc(C)ncn1,3.35
18,CCCS(=O)(=O)NCC(C)c1ccc(F)c(F)c1 (stereo not drawn),-6.82
19,CC(C)S(=O)(=O)c1ccccc1C(=O)NCC1Cc2ccccc2O1 (stereo not drawn),5.87
20,O=C(NS(=O)(=O)c1ccc2c(c1)CCC2)C1COCCO1 (stereo not drawn),10.4
21,Fc1cccc(NCc2ncc[nH]2)c1,-9.16
22,Cc1cc(C(=O)N2CCN(c3ccncc3Cl)CC2)n(C)n1,-9.1

row,Structure (SMILES),cytotoxicity at 10 µM [%]
1,CN(CCc1ccccn1)C(=O)C(O)c1cc(Cl)cc(Cl)c1 (stereo not drawn),-5.68
2,O=C(CCn1ccc2ccccc21)Nc1ccnn1CC1CCOC1 (stereo not drawn),2.56
3,COc1ncccc1CNC(=O)C1CC(=O)N(C)C1 (stereo not drawn),-14.6
4,Cc1ccc(C)c2c(C)c(C(=O)NCCC(=O)N3CCOCC3)oc12,1.04
5,CC(C)C(=O)N1CCCN(C(=O)NC2CCc3ccccc3C2)CC1 (stereo not drawn),-7.33
6,CC(C)c1noc(CS(=O)(=O)CC(=O)NCc2ccccc2)n1,-10.5
7,CCN1CCC(CNCc2cc(OC)ccc2OC)C1 (stereo not drawn),-2
8,Cc1cc(F)ccc1CN1CCCC2(C1)OCCO2,-11.8
9,CCOC[C@@]12CCC[C@@H]1CN(C(=O)COc1ccccc1OC)C2,-106
10,Cc1ccc(C(=O)N2C[C@@H](N3CCN(C)CC3)[C@H]3OCCC[C@H]32)cn1,-113
11,Cc1nnc([C@@]23CCO[C@@H]2CCN(Cc2scnc2C)C3)o1,-111
12,O=C(NC[C@]12COC[C@H]1CN(Cc1cccc(F)c1)C2)c1ccco1,-66.7
13,CN1C(=O)CC(c2cnn(C)c2)C12CCN(C(=O)c1ccco1)CC2 (stereo not drawn),-75.5
14,CC(C)NC(=O)c1ccc2nnc(C3CCN(S(C)(=O)=O)C3)n2c1 (stereo not drawn),3.5
15,Cc1ccc(C(=O)N2C[C@@H](OCc3cccnc3)[C@H]3OCCC[C@H]32)o1,4.74
16,O=S1(=O)C[C@@H]2[C@H](C1)N(Cc1ncc[nH]1)CCN2C/C=C/c1ccccc1,11.2
17,CCn1nc(C)c(C(C)NC(=O)c2cnc(N(C)C)nc2C)c1C (stereo not drawn),5.19
18,CC(C(=O)N1CCn2cncc2C1)N1C[C@@H](C)O[C@@H](C)C1 (stereo partly drawn),3.13
19,CCc1nc(C)c(C(=O)N(C)Cc2cnc3ccccn23)o1,-1.94
20,CCCS(=O)(=O)N1CCC2(CCC(=O)N(CCc3cccnc3)C2)CC1,-4.92
21,Cc1ncsc1CCN(C)Cc1cc2n(n1)CCN(Cc1ncc[nH]1)C2,-22.2
22,O=C(c1ccc(-c2cn[nH]c2)nc1)N1CCC(N2CCOCC2)CC1,1.38

row,Structure (SMILES),cytotoxicity at 10 µM [%]
1,Cc1nnsc1C(=O)N(C)Cc1nc(-c2ccccn2)no1,1.89
2,CC(C)(C)c1ncc(C(=O)N2CCC(N3CCSCC3)CC2)c(O)n1,0.382
3,CN1CCC(N2CCCC(C(=O)N3Cc4ccccc4C3)C2)CC1 (stereo not drawn),5.19
4,Cc1[nH]c(=O)[nH]c(=O)c1CC(=O)N1CCC(Oc2ccc(F)cc2)CC1,4.42
5,CC(O)c1cn(C2CCN(C(=O)C3(C)CCCCC3)CC2)nn1 (stereo not drawn),-7.11
6,COCC1CCN(S(=O)(=O)c2ccc(C(=O)NCC(F)F)cc2)C1 (stereo not drawn),6.95
7,c1cc(-c2cn[nH]c2)ccc1CN1CCCCC1,1.58
8,OCCC1CN(c2ncnc3[nH]cnc23)CCN1Cc1ccccc1F (stereo not drawn),17
9,CCc1c(C)nc(C)nc1N1C[C@@H](CN(CC)CCO)[C@@H](CO)C1,1.5
10,O=C(CC1CCc2ccccc21)NC1(C(=O)O)CCCC1 (stereo not drawn),-11.9
11,O=C(O)[C@]12CCCN(Cc3nccs3)[C@@H]1CCN(c1cnccn1)C2,-0.911
12,Cn1cc(Cl)c(CN2CCn3nc(C(=O)Nc4ccccc4)cc3C2)n1,-2.8
13,CCN1CC2(CCC1=O)CCN(CCOc1ccc(F)cc1)CC2,4.19
14,CCC(CO)N(Cc1ccco1)C(=O)c1cccc(C)c1O (stereo not drawn),0.126
15,CCn1nc(CNC(=O)C2CCCN(C(=O)COC)C2)c2ccccc21 (stereo not drawn),-1.29
16,Cc1nccnc1N1Cc2cnc(CC(C)C)nc2C1,1.81
17,CCc1c(C)nn(C)c1NC(=O)N1CCCOC(Cn2cccn2)C1 (stereo not drawn),-8.14
18,COc1ncc(C2CC(=O)NCc3nc4ccccn4c32)cn1 (stereo not drawn),-9.75
19,CSCC[C@H](N)C(=O)NCc1cc2n(n1)CCCN(C1CCCCC1)C2,-15.3
20,O=C(c1cc(COc2ccc3c(c2)OCO3)[nH]n1)N1CCOCC1,-5.21
21,COCCCn1ccnc1-c1cnc(OC)nc1,-13.6
22,Cc1ccc(Cl)cc1N1CCC(CNC(=O)Cn2cccn2)C1 (stereo not drawn),-6.72

row,Structure (SMILES),cytotoxicity at 10 µM [%]
1,COc1ccc(OC)c(C(O)CNC(=O)Nc2cc(C)nn2C)c1 (stereo not drawn),-9.86
2,CC(=O)N1CCCCCC1C1CCN(c2ncccc2C#N)CC1 (stereo not drawn),-7.13
3,Cc1nn(C)c(C)c1CC(=O)N1CCCN(c2cccnn2)CC1,-2.1
4,Cc1nc(C)n(CC2CN(Cc3cccc(C#N)c3)CCO2)n1 (stereo not drawn),-10.3
5,O=C(NCc1csc(Br)c1)c1ccc(=O)[nH]n1,1.66
6,COCCOc1ccc(NC(=O)N2CCCC2c2ccncc2)cn1 (stereo not drawn),-3.49
7,Cc1nc2ccccc2nc1CN(C)CC1CCCN1c1cccnn1 (stereo not drawn),7.17
8,CCCN(Cc1cccnc1)C1CC(C)(C)NC(C)(C)C1,-4.47
9,COc1cc(CNCc2ccco2)ccc1OCCO,3.35
10,c1coc(CN2CCc3nnc(COc4cncnc4)n3CC2)c1,4.15
11,COCCNC(=O)[C@H]1C[C@@H]2CCN(c3ccccc3)C[C@H]2O1,2.78
12,c1cnc(NCc2nnn3c2CN(CC2CC2)CCC3)nc1,-0.536
13,CS(=O)(=O)N1CCO[C@@H]2CN(Cc3ccc(F)cc3)CC[C@@H]2C1,6.86
14,CC(C)c1nc(-c2cc(C(=O)N3CCN(C)CC3)c3ccccn23)cs1,5.77
15,Cc1nc(CN2CC[C@@H](OCC3CC3)[C@@H]2Cc2cccnc2)cs1,-4.38
16,O=C1[C@@H]2CCN(Cc3ccccn3)C[C@@H]2OCCN1c1ccccc1,-73.7
17,Cc1ccc(CC(=O)N2Cc3nccn3CC(CN(C)C)C2)cc1 (stereo not drawn),-9.58
18,Cn1cc(CN2CC[C@@H]3[C@@H]2CCN3C(=O)c2cccc(F)c2)cn1,-66.4
19,N#Cc1ccc(C(=O)O)nc1C=Cc1cccc(Cl)c1,13
20,CC(C)=CCN1C[C@@H]2CC[C@H]1CN(C(=O)c1ccc3nc[nH]c3c1)C2,-1.31
